Data set [1] deals with A549. Put plainly: Antitumor activity against human A549 cells xenografted in BALB/c nude mouse assessed as tumor growth inhibition at 30 mg/kg, ip administered every other day for 1 month measured every other day post dose relative to vehicle-treated control. It counts as functional. The conditions noted are these: read-out: TGI. A general note: A xenograft is tissue or cells of one species grown in another, often human tumour cells in immunodeficient mice.

Data set [2] in a line: Cytotoxicity against human HCT8/VCT cells assessed as growth inhibition after 48 hrs by MTT assay. It counts as functional, cell-based. A digest of the protocol:
(§1)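 Drug-resistant lines were tested by a 48 h MTT viability assay. IC50 was derived from dose-response curves and reported as mean ± SE of at least three independent experiments.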
(In general: Tetrazolium dyes change colour on reduction, which living cells bring about.)

Data set [3] can be described thus: Cytotoxicity against human MCF7/DX cells assessed as growth inhibition after 48 hrs by MTT assay. It counts as functional, cell-based. A digest of the protocol: as §1
Data set [4] in a line: Cytotoxicity against human A549/CDDP cells assessed as growth inhibition after 48 hrs by MTT assay. To be noted: A549, 48 h. In kind it is functional, cell-based. A digest of the protocol:
as §1

The subject of data set [5] is MCF7. Put plainly: Resistance index, ratio of IC50 for human MCF7/DX cells to IC50 for human MCF7 cells. It counts as functional.
In data set [6] the test system is A549. Put plainly: Resistance index, ratio of IC50 for human A549/CDDP cells to IC50 for human A549 cells. It counts as functional.
Data set [7] in a line: Cytotoxicity against human HCT8 cells assessed as cell viability after 48 hrs by MTT assay. It counts as functional, cell-based. To be noted: HCT-8, 48 h. A digest of the protocol:
(§2)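 Cancer cell lines treated with compound for 48 h, and viability read by MTT assay. IC50 given as mean ± SD from at least three independent experiments.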

The test system of data set [8] is A2780. Kind of data set: Cytotoxicity against human A2780 cells assessed as cell viability after 48 hrs by MTT assay. It counts as functional, cell-based. The conditions noted are these: A2780, 48 h. The procedure, abridged: as §2
The test system of data set [9] is A549. Put plainly: Cytotoxicity against human A549 cells assessed as cell viability after 48 hrs by MTT assay. It counts as functional, cell-based. To be noted: A549, 48 h. A digest of the protocol: as §2
For the next data set, the system named is HCT-8. Put plainly: Resistance index, ratio of IC50 for human HCT8/VCT cells to IC50 for human HCT8 cells. In kind it is functional.
Data set [10] relates to A2780. Kind of data set: Resistance index, ratio of IC50 for human A2780/TAX cells to IC50 for human A2780 cells. It counts as functional.
Data set [11] can be described thus: Cytotoxicity against human A2780/TAX cells assessed as growth inhibition after 48 hrs by MTT assay. In kind it is functional, cell-based. The procedure, abridged:
as §1

Data set [12] concerns MCF7. Put plainly: Cytotoxicity against human MCF7 cells assessed as cell viability after 48 hrs by MTT assay. In kind it is functional, cell-based. The conditions noted are these: MCF7, 48 h. The procedure, abridged: as §2
Data set [13] can be described thus: Cytotoxicity against human Bel7402 cells assessed as cell viability after 48 hrs by MTT assay. It counts as functional, cell-based. The conditions noted are these: Bel-7402, 48 h. The procedure, abridged: as §2
Another data set concerns HeLa. Put plainly: Cytotoxicity against human HeLa cells assessed as cell viability after 48 hrs by MTT assay. In kind it is functional, cell-based. The procedure, abridged:
as §2

Another data set addresses Tubulin (Sus scrofa, UniProt P02554+P02550). Kind of data set: Inhibition of porcine brain tubulin polymerization measured every 60 secs for 60 mins by DAPI staining-based fluorescence assay.
Data set [14] can be described thus: Metabolic stability in Sprague-Dawley rat liver microsomes assessed as compound remaining at 60 mins in presence of NADPH regenerating system by HPLC method. In kind it is ADME. To be noted: read-out: Stability. A digest of the protocol:
(§3)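 Test compound incubated with rat liver microsomes at 37 ℃ in buffer containing an NADPH regenerating system for the stated time. Remaining parent compound was quantified by HPLC.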
(Liver microsomes are a subcellular fraction often used to study metabolism.)

The nature of data set [15]: Metabolic stability in Sprague-Dawley rat liver microsomes assessed as compound remaining at 90 mins in presence of NADPH regenerating system by HPLC method. It counts as ADME. The conditions noted are these: read-out: Stability. A digest of the protocol: as §3
Data set [16] can be described thus: Metabolic stability in Sprague-Dawley rat liver microsomes assessed as compound remaining at 30 mins in presence of NADPH regenerating system by HPLC method. In kind it is ADME. To be noted: read-out: Stability. The procedure, abridged:
as §3

Data set [17] in a line: Metabolic stability in Sprague-Dawley rat liver microsomes assessed as compound remaining at 120 mins in presence of NADPH regenerating system by HPLC method. The conditions noted are these: read-out: Stability. In kind it is ADME. A digest of the protocol:
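Rat liver microsomes incubated with compound at 37 ℃ for indicated times in buffer containing NADPH regenerating system; residual parent determined by HPLC.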

A further data set relates to Mus musculus. Put plainly: Toxicity in BALB/c nude mouse xenografted with human A549 cells assessed as loss of body weight at 30 mg/kg, ip administered every other day for 1 month measured every other day post dose relative to vehicle-treated control. In kind it is organism-based. To be noted: in vivo.
The nature of data set [18]: Solubility of the compound in sodium phosphate buffer at pH 7.4 at 25 +/- 1 degC. In kind it is physicochemical.

This note sets out measurements from ChEMBL document CHEMBL3817728, “Synthesis, Evaluation, and Mechanism Study of Novel Indole-Chalcone Derivatives Exerting Effective Antitumor Activity Through Microtubule Destabilization in Vitro and in Vivo” (J Med Chem, 2016).

As a reminder, the IC50 is the concentration that inhibits the measured activity by half. By solubility is commonly meant how much of the substance goes into solution per volume. Read a high solubility as a readily soluble substance.

Regarding `COc1ccc(/C=C\c2cc(OC)c(OC)c(OC)c2)cc1OP(=O)(O)O` [FOSBRETABULIN], in the data set on A549 [1], the inhibition in vivo at 30 mg/kg was found to be 52.2%.
`CC[C@]1(O)C[C@H]2CN(CCc3c([nH]c4ccccc34)[C@@](C(=O)OC)(c3cc4c(cc3OC)N(C=O)[C@H]3[C@@](O)(C(=O)OC)[C@H](OC(C)=O)[C@]5(CC)C=CCN6CC[C@]43[C@@H]65)C2)C1` [VINCRISTINE]: the IC50 in data set [2] came to 7860 nM; in data set [3], 1260 nM; in data set [4], 561 nM; in data set [7] it was 350 nM; with A2780 [8] it was 26 nM; with A549 [9], 61 nM. For the same compound, the IC50 in [11] came out at 168 nM; in the data set on MCF7 [12], 98 nM. In addition, the “Ratio IC50” value in the data set on MCF7 [5] is on record as 12.9; in the data set with A549 [6], 9.2; in the data set with HCT-8, 22.5; in the data set on A2780 [10], 6.46.
`CC(=O)O[C@H]1C(=O)[C@@]2(C)[C@H]([C@H](OC(=O)c3ccccc3)[C@]3(O)C[C@H](OC(=O)[C@H](O)[C@@H](NC(=O)c4ccccc4)c4ccccc4)C(C)=C1C3(C)C)[C@]1(OC(C)=O)CO[C@@H]1C[C@@H]2O` [PACLITAXEL]: the half-maximal inhibitory concentration (IC50) was 125 nM in data set [2]; 135 nM in data set [3]; 23 nM in [4]; 19 nM in data set [7]; 5 nM in the data set with A2780 [8]; 5680 nM in data set [11].
As for `COc1ccc2[nH]cc(/C=C(\C)C(=O)c3cc(OC)c(OC)c(OC)c3)c2c1`, the IC50 worked out at 96 nM in data set [13]; 48 nM in data set [7]; 78 nM with HeLa; 32 nM in the data set on A2780 [8]; 5060 nM against Tubulin; 74 nM with A549 [9]. For the same compound, the IC50 in the data set on MCF7 [12] was 33 nM.
`COc1ccc2c(/C=C(\C)C(=O)c3cc(OC)c(OC)c(OC)c3)cn(CO)c2c1`: the IC50 in [13] turned out to be 9 nM; in [7] it was 17 nM; in the data set on HeLa, 13 nM; in the data set on A2780 [8], 21 nM; against Tubulin, 3590 nM; in the data set with A549 [9], 8 nM. Further, the IC50 in the data set on MCF7 [12] was found to be 19 nM.
As to `COc1ccc2c(/C=C/C(=O)c3ccc(OC)c4c3OC(C)(C)C=C4)c[nH]c2c1`, the half-maximal inhibitory concentration (IC50) was 78 nM in data set [13]; 77 nM in data set [7]; 49 nM with HeLa; 41 nM with A2780 [8]; 4390 nM on Tubulin; 55 nM with A549 [9]. In the data set with MCF7 [12], the IC50 was found to be 56 nM.
`COc1ccc2c(/C=C/C(=O)c3cc(OC)c(OC)c(OC)c3)cn(C)c2c1`: the IC50 in [13] came out at 61 nM; in data set [7], 47 nM; with HeLa it was 62 nM; in the data set on A2780 [8], 25 nM; at Tubulin, 3480 nM; with A549 [9], 23 nM. The IC50 in the data set on MCF7 [12] came out at 87 nM.
Consider `COc1cccc2c1C(=O)c1c(O)c3c(c(O)c1C2=O)C[C@@](O)(C(=O)CO)C[C@@H]3O[C@H]1C[C@H](N)[C@H](O)[C@H](C)O1` [DOXORUBICIN], for which the IC50 is 1510 nM in data set [2]; 50400 nM in [3]; 3140 nM in data set [4]; 1170 nM in [7]; 980 nM in the data set on A2780 [8]; 2170 nM in the data set with A549 [9]. Besides, in data set [11], the IC50 was found to be 3290 nM. Also, the “Ratio IC50” value with MCF7 [5] was found to be 49.4; in the data set on A549 [6], 1.44; in the data set with HCT-8, 1.29; in the data set with A2780 [10], 3.35.
On to `COc1ccc(/C=C\c2cc(OC)c(OC)c(OC)c2)cc1O` [COMBRETASTATIN A4], for which the half-inhibitory concentration (IC50) in data set [2] stood at 5 nM; in data set [3], 27 nM; in data set [13], 3 nM; in data set [7], 1.7 nM; with HeLa it was 12 nM; in the data set with A2780 [8] it was 9 nM. Also, the IC50 in the data set with A549 [9] was 5 nM; in [11] it was 58 nM. The remaining at 1 h in [14] is 28.6%. Besides, the remaining at 1.5 h in data set [15] is 23.1%. Moreover, the remaining at 0.5 h in [16] is 68.1%. In addition, in [17], the remaining at 2 h is 20.7%.
Regarding `COc1ccc2c(/C=C(\C)C(=O)c3cc(OC)c(OC)c(OC)c3)cn(P(=O)([O-])[O-])c2c1.[Na+].[Na+]`, the Activity entry with Mus musculus is “Non-toxic”. Further, the IC50 in data set [13] worked out at 61 nM; in data set [7] it was 92 nM; in the data set with HeLa, 78 nM; with A2780 [8] it was 43 nM; in the data set with A549 [9], 56 nM; in the data set on MCF7 [12], 38 nM. The amount in solution in [18] (solubility) came to 125 mg/mL. The inhibition in vivo at 30 mg/kg with A549 [1] was found to be 70.4%.
